Source: ChEMBL document CHEMBL4715832, “Isoquinoline-based biaryls as a robust scaffold for microtubule inhibitors” (Eur J Med Chem, 2020)
pEC50: −log10 of the molar value. The source made the active and inactive calls. The rule behind the calls is not given here.

Columns and labels:
HeLa [1] = assay: Antiproliferative activity against human HeLa cells assessed as reduction in cell growth after 48 hrs by resazurin dye based fluorescence assay; assay type: functional
Outline: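 HeLa cells grown in DMEM with 10% FCS and penicillin/streptomycin, 37 °C, 5% CO2. Seeded 5,000 cells/well, treated 24 h later with DMSO 1% final, then incubated 48 h. Resazurin reduction to resorufin measured over 3 h at 37 °C by fluorescence (ex 544/em 590 nm). Normalised to cosolvent control (100%) and cell-free wells (0%). Means of at least three independent experiments.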

Homo sapiens = species on record: Homo sapiens; assay: Inhibition of porcine tubulin polymerization at 16 uM preincubated for 10 mins followed by GTP addition by turbidimetric method
Outline: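 Purified porcine brain tubulin (99% purity) pre-incubated 10 min at 37 °C with compound at 16 µM in buffer containing 3% DMSO and 10% glycerol. Polymerisation started at time zero by adding GTP to 1 mM. Absorbance at 340 nm followed over time at 37 °C as the turbidity read-out.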

tubulin (Sus scrofa) = assay: Inhibition of porcine tubulin polymerization at 20 uM preincubated for 10 mins followed by GTP addition by turbidimetric method
HeLa [2] = assay: Induction of microtubule network depolymerization in human HeLa cells after 24 hrs by immunofluorescence staining based confocal microscopic analysis; assay type: cell-based
Outline: (§1)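 HeLa cells seeded on glass coverslips (50,000 cells/well), allowed to adhere 18 h, then treated 24 h. Fixed with 0.5% glutaraldehyde, quenched with 0.1% NaBH4, blocked with PBS + 10% FCS. Stained with rabbit anti-alpha-tubulin (1:400, 1 h), then Alexa Fluor 488 anti-rabbit secondary, with DAPI nuclear counterstain. Imaged by confocal microscopy, including z-stack projections.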

HL-60 = assay: Antiproliferative activity against human HL-60 cells assessed as reduction in cell growth after 24 hrs by MTT assay; assay type: functional, cell-based; conditions: HL-60, 24 h
Outline: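 HL-60 cells grown in RPMI 1640 with 10% FCS, no antibiotics, 37 °C, 5% CO2. Seeded 9,000 cells/well, treated 24 h later with DMSO cosolvent at 1% final. After 24 h, MTT 0.5 mg/mL for 2 h, absorbance read. Normalised to cosolvent control (100%) and Triton X-100-treated cells (0%). Means of at least three independent experiments.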

[3] = Solubility of compound; assay type: physicochemical
HeLa [4] = assay: Induction of microtubule network depolymerization in human HeLa cells at 15 uM after 24 hrs by immunofluorescence staining based confocal microscopic analysis; assay type: cell-based; outline: as §1

Question: With `COc1cc(-c2nccc3c(OC)c(OC)c(OC)cc23)ccc1O` as the compound, how does the pEC50 (HeLa [1]) read?
Answer: Its pEC50 is 4.30.

Question: Which inhibition (Homo sapiens) does the source give for `COc1cc2c(c(OC)c1OC)-c1ccc(OC)c(=O)cc1[C@@H](NC(C)=O)CC2` here?
Answer: The inhibition was “Active”.

Question: What does the source list for `COc1cc2c(-c3cc(OC)c(OC)c(OC)c3)nccc2cc1F`?
Answer: inhibition (tubulin (Sus scrofa)): Active; Activity (HeLa [1]): Dose-dependent effect; pEC50 (HeLa [1]): 6.55; Activity (HeLa [2]): Dose-dependent effect

Question: With `COc1ccc(C(=O)c2nccc3c(OC)c(OC)c(OC)cc23)cc1` as the compound, how does the pEC50 (HeLa [1]) read?
Answer: Its pEC50 is less than 4.10.

Question: Which results are given for `COc1cc(-c2nccc3c(OC)c(OC)c(OC)cc23)ccc1OP(=O)(O)O`?
Answer: pEC50 (HL-60): < 4.00; pEC50 (HeLa [1]): < 4.00

Question: Which results are given for `COc1cc(-c2nccc3cc4c(cc23)OCO4)cc(OC)c1OC`?
Answer: pEC50 (HeLa [1]): < 4.70; solubility [3]: Insoluble; Activity (HeLa [4]): inactive; Activity (HeLa [2]): inactive

Question: With `COc1ccc2ccnc(-c3cc(OC)c(OC)c(OC)c3)c2c1` as the compound, how does the Activity (HeLa [1]) read?
Answer: Its Activity is “Dose-dependent effect”.

Question: And the pEC50 (HeLa [1])?
Answer: Its pEC50 is 6.74.

Question: What about the Activity (HeLa [2]) of the same compound?
Answer: The Activity was “Dose-dependent effect”.

Question: With `COc1ccc(-c2nccc3c(OC)c(OC)c(OC)cc23)c(C(=O)O)c1` as the compound, how does the pEC50 (HeLa [1]) read?
Answer: Its pEC50 is less than 4.00.
